The values below come from ChEMBL document CHEMBL1126035, “Selective beta 3-adrenergic agonists of brown adipose tissue and thermogenesis. 1. [4-[2-[(2-Hydroxy-3-phenoxypropyl)amino]ethoxy]phenoxy]acetates” (1992).

Each structure is given as a SMILES string. Activity calls are given as the source filed them. The rule behind the calls is not given here.

The nature of test [1]: Ratio of the dose (D500,peroral administration) elevating the rat heart rate to 500 bpm to the GDP ED50. The test is classed as functional. The gist of the method:
(§1)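 Rats held at 29 °C for 2 weeks, groups of six dosed (sc or po) at the BAT GDP ED50, then at rising multiples of it. Heart rate read 15–30 min after dosing until ≥500 bpm, giving D500; vehicle control group of six. Index = D500 divided by GDP-binding ED50 from cold-adapted rats.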

For test [2], the target named is Beta-3 adrenergic receptor (Rattus norvegicus) (UniProt P26255). Briefly: Inhibition of beta-3 adrenergic receptor GDP binding in rat brown adipose tissue on oral administration relative to isoprenaline. The test is classed as tissue-based. The gist of the method: (§2)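 Rats cold-adapted at 4 °C for 4 days, then kept at 23 °C for 2 days; next day dosed sc or po in 0.45% aqueous NaCl/0.25% w/v Polysorbate 80, 0.1–10 mg kg-1, n=6 per group. Interscapular BAT taken 1 h later, mitochondria by differential centrifugation, GDP binding measured. Expressed relative to isoprenaline sulfate 1 mg kg-1; ED50 by linear regression.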

A short description of test [3]: Ratio of the dose (D500,subcutaneous administration) elevating the rat heart rate to 500 bpm to the GDP ED50. The test is classed as functional. The procedure, abridged: as §1
Test [4] concerns the target Beta-3 adrenergic receptor (Rattus norvegicus) (UniProt P26255). In words: Dose necessary to produce 50% of the isoprenaline effect to inhibit GDP binding to beta-3 adrenergic receptor in brown adipose tissue(BAT mitochondria) of rats after subcutaneous administration; not active. The procedure, abridged:
as §2

Chain of Beta-3 adrenergic receptor (Rattus norvegicus) (P26255 whole entry): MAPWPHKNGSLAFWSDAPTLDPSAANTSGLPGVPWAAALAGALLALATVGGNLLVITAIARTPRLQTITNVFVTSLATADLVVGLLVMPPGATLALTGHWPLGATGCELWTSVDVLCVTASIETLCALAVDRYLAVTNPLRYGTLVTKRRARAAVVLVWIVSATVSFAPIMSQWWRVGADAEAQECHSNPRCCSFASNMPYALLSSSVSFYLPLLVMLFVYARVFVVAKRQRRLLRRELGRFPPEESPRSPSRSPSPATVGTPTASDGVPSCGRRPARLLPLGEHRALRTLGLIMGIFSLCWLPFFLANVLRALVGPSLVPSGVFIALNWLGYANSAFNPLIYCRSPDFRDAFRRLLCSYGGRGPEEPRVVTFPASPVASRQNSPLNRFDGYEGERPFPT

Consider `COC(=O)COc1cccc(OCCNCC(O)COc2ccccc2F)c1.Cl` (centres undefined), for which, in test [1], the SI was greater than 10.

With `O=C(O)COc1ccc(OCCNCC(O)COc2ccccc2)cc1` (centres undefined), it took a dose of 3.5 mg/kg to reach the 50% effect level in test [2] (ED50). In test [1], the SI was greater than 62.

For `COC(=O)COc1cccc(OCCNCC(O)COc2ccccc2)c1` (centres undefined), it took a dose of 5.28 mg/kg to reach the 50% effect level in test [2] (ED50). For the same molecule, the SI in test [1] is greater than 10.

For the molecule `COC(=O)COc1ccc(OCCNCC(O)COc2ccccc2)cc1` (centres undefined), it took a dose of 0.12 mg/kg to reach the 50% effect level in test [2] (ED50). Moreover, the SI in test [1] is greater than 100.

On to `COC(=O)c1ccc(CC(C)NCC(O)c2ccccc2)cc1` (centres undefined), for which, in test [2], the ED50 (commonly the dose that gives a 50% effect, or the effect in half of the subjects) was determined as 0.94 mg/kg. Moreover, the SI in test [1] was greater than 10.

`CC(C)NC[C@H](O)COc1ccc(O)cc1` [PRENALTEROL]: in test [3], the SI is less than 1.

Take `COC(=O)COc1ccc(CC(C)NCC(O)c2cccc(Cl)c2)cc1` (centres undefined): the median effective dose (ED50) in test [2] stood at 0.007 mg/kg. The SI in test [1] was greater than 100.

For `CCOC(=O)COc1ccc(OCCNCC(O)COc2ccccc2)cc1` (centres undefined), in test [1], the SI is greater than 100.

In the case of `CC(C)OC(=O)COc1ccc(OCCNCC(O)COc2ccccc2)cc1` (centres undefined), the SI in test [1] is greater than 10.

On to `COC(=O)COc1ccc(CCNCC(O)COc2ccccc2)cc1` (centres undefined), for which the 50% effective dose (ED50) in test [2] turned out to be 0.078 mg/kg. The SI in test [1] was greater than 100.

`CC(C)(C)OC(=O)COc1ccc(OCCNCC(O)COc2ccccc2)cc1` (centres undefined): in test [2], the median effective dose (ED50) was found to be 0.25 mg/kg. Also, in test [1], the SI is greater than 100.

For the molecule `COC(=O)COc1ccc(OCC(C)NCC(O)COc2ccccc2)cc1.O` (centres undefined), the SI in test [1] is greater than 10.

For the molecule `COC(=O)COc1ccc(C(=O)NCCNCC(O)COc2ccccc2)cc1` (centres undefined), in test [4], the ED50 entry is “inactive”.

Consider `COC(=O)COc1ccc(OCCNCC(O)COc2ccccc2F)cc1.Cl` (centres undefined), for which the 50% effect level in test [2] (ED50) was put at a dose of 0.54 mg/kg. Besides, the SI in test [1] is greater than 100.

For `Cl.O=C(O)COc1ccc(OCCNC[C@H](O)COc2ccccc2)cc1`, in test [2], the ED50 was determined as 0.45 mg/kg. In addition, the SI in test [1] was greater than 22.
